Assay results: ChEMBL document CHEMBL1133216, “Synthesis and structure-activity relationships of novel fungal chitin synthase inhibitors” (Bioorg Med Chem Lett, 2000)
≈ marks a conversion by molar mass, not a printed value. Where “and” joins values, the source holds several entries; their conditions need not be identical. Equal entries are not always repeated.

Columns and labels:
Candida albicans [1] = experiment: In vitro antifungal activity against Candida albicans CY 1002; type: functional, organism-based
Chitin synthase 1 = Chitin synthase 1 (Candida albicans, UniProt P23316); experiment: Inhibitory of Candida albicans chitin synthase 1
Chitin synthase 1, sequence (P23316 whole entry): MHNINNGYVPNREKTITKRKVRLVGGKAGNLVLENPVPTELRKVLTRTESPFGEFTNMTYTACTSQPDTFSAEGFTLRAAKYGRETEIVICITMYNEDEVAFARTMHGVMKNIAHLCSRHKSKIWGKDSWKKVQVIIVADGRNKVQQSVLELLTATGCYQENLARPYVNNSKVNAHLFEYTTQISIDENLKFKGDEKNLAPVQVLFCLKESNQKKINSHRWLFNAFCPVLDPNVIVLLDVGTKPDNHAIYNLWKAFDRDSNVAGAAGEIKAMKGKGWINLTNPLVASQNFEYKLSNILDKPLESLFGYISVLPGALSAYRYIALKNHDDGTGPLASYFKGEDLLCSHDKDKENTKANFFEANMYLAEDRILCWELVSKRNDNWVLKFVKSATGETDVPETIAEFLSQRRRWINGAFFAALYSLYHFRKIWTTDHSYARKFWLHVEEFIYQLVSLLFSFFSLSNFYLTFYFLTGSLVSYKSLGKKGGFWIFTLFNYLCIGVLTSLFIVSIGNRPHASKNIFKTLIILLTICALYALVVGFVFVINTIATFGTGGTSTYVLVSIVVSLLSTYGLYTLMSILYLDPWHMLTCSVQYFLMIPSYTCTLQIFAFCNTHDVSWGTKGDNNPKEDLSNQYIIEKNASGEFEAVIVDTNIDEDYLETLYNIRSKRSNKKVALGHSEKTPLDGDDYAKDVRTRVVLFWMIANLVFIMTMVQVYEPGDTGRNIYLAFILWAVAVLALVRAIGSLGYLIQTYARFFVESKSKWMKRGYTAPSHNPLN

Mus musculus [2] = experiment: In vivo antifungal activity was evaluated in target organ kidney assay (TOKA) in mice infected with Candida albicans CY 10025 X 10e5 cell after intravenous administration of compound at 5 mg/kg; type: functional
Procedure, shortened: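 Systemic candidiasis in mice, target organ kidney assay: infection with 5 × 10^5 cells/mouse, compound given iv at 0, 2 and 4 h post-infection in 5% DMSO-5% PEG300-30% HPCD. Kidney CFU counted; T/C = treated CFU/control CFU × 100.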

Aspergillus fumigatus = experiment: In vitro antifungal activity of compound was tested against Aspergillus fumigatus CF1003
Cryptococcus neoformans [3] = experiment: In vitro antifungal activity of compound was tested against Cryptococcus neoformans CY 1057
Candida albicans [4] = experiment: In vitro antifungal activity against Candida albicans CY 1124; type: functional, organism-based
Candida albicans [5] = experiment: In vitro antifungal activity against Candida albicans CY 3003; type: functional, organism-based
Pichia kudriavzevii = experiment: In vitro antifungal activity against Candida krusei CY 1191; type: functional, organism-based
Nakaseomyces glabratus = experiment: In vitro antifungal activity against Candida glabrata CY 1014; type: functional, organism-based
Candida parapsilosis = experiment: In vitro antifungal activity of compound was tested against Candida parapsilosis CY 1028; type: functional, organism-based; conditions: Lodderomyces parapsilosis
Candida albicans [6] = experiment: In vitro antifungal activity against Candida albicans CY 1003; type: functional, organism-based
Candida tropicalis = experiment: In vitro antifungal activity of compound was tested against Candida tropicalis CY 1038; type: functional, organism-based
Cryptococcus neoformans [7] = experiment: In vitro antifungal activity of compound was tested against Cryptococcus neoformans CY 1059
Candida albicans [8] = experiment: In vitro antifungal activity against […] CY 1057; type: functional, organism-based
Candida albicans [9] = experiment: In vitro antifungal activity against Aspergillus fumigatus CF 1003; type: functional, organism-based
Mus musculus [10] = experiment: In vivo antifungal activity was evaluated in target organ kidney assay (TOKA) in mice infected with Candida albicans CY 10025 X 10e5 cell after intravenous administration of compound at 1 mg/kg; type: functional
Procedure, shortened: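 Systemic candidiasis in mice, infected with C. albicans CY1002 at 5 × 10^5 cells/mouse. Dosed iv at 0, 2 and 4 h after infection: 5 mg/kg in 5% DMSO 5% PEG300-30% HPCD, comparator azole at 1 mg/kg. Kidney CFU counted; T/C = treated CFU/control CFU × 100.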

SMILES	IC50 (Candida albicans [1])	IC50 (Chitin synthase 1)	other results
CC(C)(C)C#C/C=C/CNc1cccc2nc(O)ccc12	3.3 µg/mL (≈ 11.8 µM)	71.3 nM and 70 nM	
CCCCN(C/C=C/C#CC(C)(C)C)c1cccc2c1CCC(=O)N2	> 200 µg/mL	0.35 nM	
CN(CC#CC#CC(C)(C)O)c1cccc2c1CCC(=O)N2	> 200 µg/mL	213 nM	
CC(C)(C)C#C/C=C/CNc1cccc2oc(=O)ccc12		12000 nM	
CN(CC#CC#Cc1ccccc1)c1cccc2c1CCC(=O)N2	> 200 µg/mL	13700 nM	
CC(C)(C)C#C/C=C/CN(Cc1ccccc1)c1cccc2c1CCC(=O)N2	> 200 µg/mL	54 nM	
CN(CC#CC#CC(C)(C)C)c1cccc2c1CC(O)C(=O)N2 (stereo not drawn)	0.13 µg/mL (≈ 0.419 µM)	3 nM	T/C (Mus musculus [2]): 39%; IC50 (Aspergillus fumigatus): 82 µg/mL (≈ 264 µM); IC50 (Cryptococcus neoformans [3]): > 200 µg/mL
CCOP(=O)(OCC)OC1Cc2c(cccc2N(C)CC#CC#CC(C)(C)C)NC1=O (stereo not drawn)	2.1 µg/mL (≈ 4.7 µM)	0.76 nM	IC50 (Aspergillus fumigatus): 21 µg/mL (≈ 47 µM); IC50 (Cryptococcus neoformans [3]): 0.23 µg/mL (≈ 0.515 µM)
COC(C)(C)C#CC#CCN(C)c1cccc2c1CCC(=O)N2	3.5 µg/mL (≈ 11.3 µM)	1030 nM	
CC(C)(C)CCCCCNc1cccc2[nH]c(=O)ccc12		> 350000 nM	
CC(C)(C)C#C/C=C/CN(c1cccc2c1CCC(=O)N2)S(C)(=O)=O	> 200 µg/mL	391 nM	
CN(CC#CC#CC(C)(C)C)c1cccc2c1CC(N)C(=O)N2 (stereo not drawn)	20 µg/mL (≈ 64.6 µM)	12.3 nM	T/C (Mus musculus [2]): 23%; IC50 (Aspergillus fumigatus): 35 µg/mL (≈ 113 µM); IC50 (Cryptococcus neoformans [3]): 15 µg/mL (≈ 48.5 µM)
CC(C)[C@@H](N)C(=O)OC1Cc2c(cccc2N(C)CC#CC#CC(C)(C)C)NC1=O (stereo partly drawn)	1.3 µg/mL (≈ 3.17 µM)	14.9 nM	T/C (Mus musculus [2]): 15%; IC50 (Aspergillus fumigatus): 19 µg/mL (≈ 46.4 µM); IC50 (Cryptococcus neoformans [3]): 16 µg/mL (≈ 39.1 µM)
CC(=O)Nc1cccc(NC/C=C/C#CC(C)(C)C)c1		1000 nM	
CC(C)(C)C#C/C=C/CNCc1ccc(O)nc1		211000 nM	
CC(C)(C)C#C/C=C/CNc1cccc2c1CCC(=O)N2	> 200 µg/mL	70.9 nM	

SMILES	IC50 (Candida albicans [1])	IC50 (Chitin synthase 1)	other results
CCC#CC#CCN(C)c1cccc2c1CCC(=O)N2	200 µg/mL (≈ 751 µM)	7.88 nM	
CC(C)N(C/C=C/C#CC(C)(C)C)c1cccc2c1CCC(=O)N2	> 200 µg/mL	1.23 nM	
CN(C/C=C/C#CC(C)(C)C)c1cccc2c1CCC(=O)N2	0.19 µg/mL (≈ 0.641 µM)	2.77 nM	
CN(CCCC#CC(C)(C)C)c1cccc2c1CCC(=O)N2	> 200 µg/mL	8.95 nM	
CCCCCN(C/C=C/C#CC(C)(C)C)c1cccc2c1CCC(=O)N2	> 200 µg/mL	1.1 nM	
CN(CC#CC#CC(C)(C)C)c1cccc2c1CCC(=O)N2	0.07 µg/mL (≈ 0.238 µM)	0.14 nM	IC50 (Candida albicans [4]): 0.17 µg/mL (≈ 0.577 µM); IC50 (Candida albicans [5]): 0.09 µg/mL (≈ 0.306 µM); IC50 (Pichia kudriavzevii): 0.31 µg/mL (≈ 1.05 µM); IC50 (Nakaseomyces glabratus): 0.47 µg/mL (≈ 1.6 µM); IC50 (Candida parapsilosis): 0.5 µg/mL (≈ 1.7 µM); IC50 (Candida albicans [6]): 0.1 µg/mL (≈ 0.34 µM); IC50 (Candida tropicalis): 0.07 µg/mL (≈ 0.238 µM); T/C (Mus musculus [2]): 34%; IC50 (Aspergillus fumigatus): 43 µg/mL (≈ 146 µM); IC50 (Cryptococcus neoformans [7]): > 200 µg/mL
CCCN(C/C=C/C#CC(C)(C)C)c1cccc2c1CCC(=O)N2	> 200 µg/mL	0.68 nM	
CCN(C/C=C/C#CC(C)(C)C)c1cccc2c1CCC(=O)N2	0.27 µg/mL (≈ 0.87 µM)	0.9 nM	
Cn1c(=O)ccc2c(NC/C=C/C#CC(C)(C)C)cccc21		16000 nM	
CN(C/C=C\C#CC(C)(C)C)c1cccc2c1CCC(=O)N2	95 µg/mL (≈ 320 µM)	13.2 nM	
CC(=O)N(C/C=C/C#CC(C)(C)C)c1cccc2c1CCC(=O)N2	> 200 µg/mL	775 nM	
CC(C)(C)C#C/C=C/CNc1cccc2ncccc12		4500 nM	
CN(Cc1ccc(C#CC(C)(C)C)cc1)c1cccc2c1CCC(=O)N2	> 200 µg/mL	7.22 nM	
OC(Cn1cncn1)(Cn1cncn1)c1ccc(F)cc1F [FLUCONAZOLE]	1.2 µg/mL (≈ 3.92 µM)		IC50 (Candida albicans [8]): 3.4 µg/mL (≈ 11.1 µM); IC50 (Candida albicans [9]): 50 µg/mL (≈ 163 µM); T/C (Mus musculus [10]): 38%
C[C@@H]([C@H](N)C(=O)N[C@H](C(=O)O)[C@H]1O[C@@H](n2ccc(=O)[nH]c2=O)[C@H](O)[C@@H]1O)[C@H](O)c1ccc(O)cn1 [NIKKOMYCIN]	12 µg/mL (≈ 24.2 µM)	3200 nM	IC50 (Candida albicans [4]): 15 µg/mL (≈ 30.3 µM); IC50 (Candida albicans [5]): 7 µg/mL (≈ 14.1 µM); IC50 (Pichia kudriavzevii): > 200 µg/mL; IC50 (Nakaseomyces glabratus): > 200 µg/mL; IC50 (Candida parapsilosis): 13 µg/mL (≈ 26.2 µM); IC50 (Candida albicans [6]): 81 µg/mL (≈ 163 µM); IC50 (Candida tropicalis): 73 µg/mL (≈ 147 µM); IC50 (Aspergillus fumigatus): 11 µg/mL (≈ 22.2 µM); IC50 (Cryptococcus neoformans [7]): > 200 µg/mL
